Measurements published in ChEMBL document CHEMBL4765233, “From Lead to Drug Candidate: Optimization of 3-(Phenylethynyl)-1H-pyrazolo[3,4-d]pyrimidin-4-amine Derivatives as Agents for the Treatment of Triple Negative Breast Cancer” (J Med Chem, 2016).
The source made the active and inactive calls. The calls are words filed in the database; no cut-off is given here.

Experiments:
MDA-MB-231 [1] = assay: Inhibition of colony formation in human MDA-MB-231 cells at >0.1 uM treated for 12 days by crystal violet staining based visual analysis; type: functional; details: dose microM >0.1; time 12 day
Method in brief: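 MDA-MB-231 cells seeded at 5000 per well in six-well plates and treated the next day, with drug-containing medium replaced every 4 days. After 12 days, colonies fixed with methanol and stained with crystal violet, then photographed.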

[2] = Acute toxicity in Sprague-Dawley rat assessed as histopathological changes in kidney at 100 mg/kg, po administered as single dose measured after 24 hrs by H and E staining based light microscope analysis; type: organism-based; details: in vivo
Method in brief: (§1)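 Sprague-Dawley rats received a single oral dose of 100 mg/kg in sterile water with 25% (v/v) PEG400 plus 5% DMSO. Organs were examined by histology and immunohistochemistry for pathological changes. Behaviour and side effects were checked daily.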

MDA-MB-231 [3] = assay: Induction of apoptosis in human MDA-MB-231 cells assessed as live cells at 0.1 uM incubated for 24 hrs by annexin V-FITC and propidium iodide staining based flow cytometry analysis (reference value: 96.95 %); type: functional
[4] = Toxicity in SCID mouse xenografted with MDA-MB-231 cells assessed as animal death at 40 mg/kg, po qd for 15 days; type: organism-based; details: in vivo, dose 40 mg/kg/day, time 15 day, read-out: Activity
Ramos = assay: Antiproliferative activity against human Ramos cells assessed as reduction in cell viability incubated for 72 hrs by MTT assay; type: functional, cell-based
Method in brief: (§2)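 MTT viability assay. ATCC cell lines were grown in designated medium with 10% FBS at 37 °C, 5% CO2. Cells seeded at 1500−30000 per well and incubated 24 h, then exposed to compound (0−10 μg/mL) for 72 h. MTT added for 2−4 h. Formazan dissolved in DMSO (adherent) or acidified SDS overnight (suspension), absorbance read at 570 nm. Triplicates; IC50 calculated.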

[5] = Acute toxicity in female Sprague-Dawley rat assessed as increase of body weight at 200 mg/kg, po administered as single dose and monitored every 3 days; type: organism-based; details: in vivo, 72 h
Method in brief: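 Sprague-Dawley rats (n = 3) received a single oral dose of 200 mg/kg in sterile water with 25% (v/v) PEG400 plus 5% DMSO. Behaviour and side effects were monitored daily, and average body weight was measured every 3 days.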

Ephrin type-A receptor 4 = Ephrin type-A receptor 4 (Homo sapiens, UniProt P54764); assay: Inhibition of human recombinant EPHA4 (601 to 892 residues) using poly(Glu,Tyr)4:1 as substrate incubated for 40 mins in presence of [gamma33P-ATP] by radiometric scintillation counting analysis
Chain of Ephrin type-A receptor 4 (P54764 whole entry, the tested form may be a part): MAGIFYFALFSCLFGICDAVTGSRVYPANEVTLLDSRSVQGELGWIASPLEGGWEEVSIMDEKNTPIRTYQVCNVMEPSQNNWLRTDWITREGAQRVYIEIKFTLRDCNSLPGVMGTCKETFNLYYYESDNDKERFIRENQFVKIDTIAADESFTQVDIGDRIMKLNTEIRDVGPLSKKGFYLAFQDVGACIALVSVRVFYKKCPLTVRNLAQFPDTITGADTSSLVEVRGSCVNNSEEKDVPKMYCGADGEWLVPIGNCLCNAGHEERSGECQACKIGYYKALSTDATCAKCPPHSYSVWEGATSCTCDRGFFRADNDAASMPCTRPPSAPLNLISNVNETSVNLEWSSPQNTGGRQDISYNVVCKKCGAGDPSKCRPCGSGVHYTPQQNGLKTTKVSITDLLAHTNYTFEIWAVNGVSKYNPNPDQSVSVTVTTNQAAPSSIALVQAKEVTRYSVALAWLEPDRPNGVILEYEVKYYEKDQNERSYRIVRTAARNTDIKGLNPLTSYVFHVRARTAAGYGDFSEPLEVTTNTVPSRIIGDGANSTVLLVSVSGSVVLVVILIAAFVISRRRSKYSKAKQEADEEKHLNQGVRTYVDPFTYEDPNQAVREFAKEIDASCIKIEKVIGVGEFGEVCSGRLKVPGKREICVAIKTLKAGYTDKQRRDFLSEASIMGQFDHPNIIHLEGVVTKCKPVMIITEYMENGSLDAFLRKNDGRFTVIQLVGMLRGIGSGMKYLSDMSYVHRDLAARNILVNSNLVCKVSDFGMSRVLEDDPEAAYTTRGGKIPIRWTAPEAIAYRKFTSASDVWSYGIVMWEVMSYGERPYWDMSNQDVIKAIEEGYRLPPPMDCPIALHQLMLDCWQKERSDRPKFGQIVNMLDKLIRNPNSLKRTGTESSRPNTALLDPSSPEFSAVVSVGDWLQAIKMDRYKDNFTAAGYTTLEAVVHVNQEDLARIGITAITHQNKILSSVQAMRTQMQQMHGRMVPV
Method in brief: (§3)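 Radiometric kinase assay run as an external profiling service, with ATP at the Km of each kinase. IC50 values are means of two independent experiments.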

MDA-MB-231 [6] = assay: Induction of apoptosis in human MDA-MB-231 cells assessed as early apoptotic cells at 0.01 uM incubated for 24 hrs by annexin V-FITC and propidium iodide staining based flow cytometry analysis (reference value: 2 %); type: functional
MDA-MB-231 [7] = assay: Antitumor activity against human MDA-MB-231 cells xenografted in SCID mouse assessed as tumor growth inhibition at 40 mg/kg, po qd for 15 days and measured every 3 days; type: functional; details: MDA-MB-231, po, 360 h, time 15 day
Method in brief: (§4)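 SCID mice (5−6 weeks) injected subcutaneously with 100 μL of cells at 5 × 10^7/mL. At 150−200 mm3 mice randomized, 6 per group. Oral compounds given in water with 25% PEG400 plus 5% DMSO; paclitaxel given 10 mg/kg/week iv. Tumor volume a×b²/2 and body weight measured every 3 days. Inhibition rate (c−d)/c×100% against vehicle control.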

[8] = target: Tyrosine-protein kinase receptor TYRO3 (Homo sapiens, UniProt Q06418); assay: Inhibition of human recombinant RSE (451 to end residues) using KVEKIGEGTYGVVYK as substrate incubated for 40 mins in presence of [gamma33P-ATP] by radiometric scintillation counting analysis; method in brief: as §3
Chain of Tyrosine-protein kinase receptor TYRO3 (Q06418 whole entry): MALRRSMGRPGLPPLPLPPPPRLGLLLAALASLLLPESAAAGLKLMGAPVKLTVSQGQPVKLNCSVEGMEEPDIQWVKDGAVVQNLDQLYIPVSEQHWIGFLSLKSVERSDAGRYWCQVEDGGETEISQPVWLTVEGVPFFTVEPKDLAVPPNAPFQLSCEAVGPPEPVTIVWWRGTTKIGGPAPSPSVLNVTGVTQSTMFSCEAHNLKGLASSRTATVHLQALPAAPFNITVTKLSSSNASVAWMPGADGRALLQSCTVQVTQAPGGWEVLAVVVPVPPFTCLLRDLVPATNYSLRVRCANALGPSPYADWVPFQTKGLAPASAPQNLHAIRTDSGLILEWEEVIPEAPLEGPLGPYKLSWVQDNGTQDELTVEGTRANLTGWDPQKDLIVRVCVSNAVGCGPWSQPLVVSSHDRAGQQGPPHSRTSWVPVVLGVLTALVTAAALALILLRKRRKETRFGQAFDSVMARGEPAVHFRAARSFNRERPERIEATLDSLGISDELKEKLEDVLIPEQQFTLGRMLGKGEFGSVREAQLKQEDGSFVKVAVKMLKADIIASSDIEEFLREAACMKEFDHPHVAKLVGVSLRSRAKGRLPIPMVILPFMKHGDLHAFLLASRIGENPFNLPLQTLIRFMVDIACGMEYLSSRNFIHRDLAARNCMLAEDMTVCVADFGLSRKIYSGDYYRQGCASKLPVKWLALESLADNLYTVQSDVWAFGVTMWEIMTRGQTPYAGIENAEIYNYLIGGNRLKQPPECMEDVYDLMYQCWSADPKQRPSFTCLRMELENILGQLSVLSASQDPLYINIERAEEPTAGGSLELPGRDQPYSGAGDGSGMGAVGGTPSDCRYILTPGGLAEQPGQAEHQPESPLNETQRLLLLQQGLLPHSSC

MDA-MB-435 = assay: Antitumor activity against human MDA-MB-435 cells xenografted in SCID mouse assessed as tumor growth inhibition at 40 mg/kg, po QD for 21 days and measured every 3 days; type: functional; details: MDA-MB-435, po, 504 h, time 21 day; method in brief: as §4
MDA-MB-231 [9] = assay: Induction of apoptosis in human MDA-MB-231 cells assessed as early apoptotic cells at 0.1 uM incubated for 24 hrs by annexin V-FITC and propidium iodide staining based flow cytometry analysis (reference value: 2 %); type: functional
MV4-11 = assay: Antiproliferative activity against human MV4-11 cells assessed as reduction in cell viability incubated for 72 hrs by MTT assay; type: functional, cell-based; details: MV4-11, 72 h; method in brief: as §2
MDA-MB-231 [10] = assay: Antitumor activity against human MDA-MB-231 cells xenografted in SCID mouse assessed as tumor growth inhibition at 40 mg/kg, po qd for 21 days and measured every 3 days; type: functional; details: MDA-MB-231, po, 504 h, time 21 day; method in brief: as §4
L02 = assay: Cytotoxicity against human L02 cells assessed as reduction in cell viability incubated for 72 hrs by MTT assay; type: cell-based; details: L02, 72 h; method in brief: as §2
MDA-MB-231 [11] = assay: Antimigratory activity against human MDA-MB-231 cells assessed as inhibition of cell migration at 0.3 uM incubated for 20 hrs by wound healing assay; type: functional, cell-based
Method in brief: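 MDA-MB-231 monolayer grown to confluence, scratched with a sterile pipet tip, rinsed with physiological saline, then given DMEM containing vehicle or compound. Wound imaged after 20 h to assess migration.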

[12] = Metabolic stability in monkey liver microsomes assessed as parent compound remaining at 1 uM measured after 60 mins in presence of NADPH by HPLC-MS/MS analysis; type: ADME, Macaca mulatta, Microsome; details: rhesus monkey, read-out: Stabilty
Method in brief: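 Compound at 1 μM incubated with 0.5 mg/mL liver microsomes and 1 mM NADPH. Samples taken at 0, 10, 15, 30, 45 and 60 min and quenched with acetonitrile. After centrifugation, supernatant analysed by HPLC-MS/MS, with percent parent remaining relative to the 0 min area.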

Danio rerio = species on record: Danio rerio; assay: Antiangiogenesis activity in EGFP-labelled zebrafish embryo assessed as reduction in formation of dorsal aorta at 1.25 to 5 uM incubated for overnight by fluorescence microscopic analysis; type: functional, organism-based; details: dose 1.25-5 µM
Method in brief: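 Transgenic FLK:EGFP zebrafish kept at 28 °C, pH 7.2−7.4, 14 h light/10 h dark. Embryos at 30 hpf incubated overnight with compound at 1.25, 2.5 or 5 μM beside a blank control. Fish anaesthetized, then vessels imaged by fluorescence microscopy.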

[13] = Acute toxicity in Sprague-Dawley rat assessed as histopathological changes in lungs at 100 mg/kg, po administered as single dose measured after 24 hrs by H and E staining based light microscope analysis; type: organism-based; details: in vivo; method in brief: as §1
MDA-MB-231 [14] = assay: Induction of apoptosis in human MDA-MB-231 cells assessed as early apoptotic cells at 0.03 uM incubated for 24 hrs by annexin V-FITC and propidium iodide staining based flow cytometry analysis (reference value: 2 %); type: functional

Cc1ccc(NC(=O)c2ccc(C)c(C(F)(F)F)c2)cc1C#Cc1nn([C@H]2CC[C@H](O)CC2)c2ncnc(N)c12
inhibition (INH) (MDA-MB-231 [1]): 100% | Activity [2]: Non-Toxic | Activity (MDA-MB-231 [3]): 67.94% | mortality at 360 h [4]: 0% | IC50 (Ramos): 10000 nM | Activity [5]: Non-Toxic | IC50 (Ephrin type-A receptor 4): 227 nM | Activity (MDA-MB-231 [6]): 5.05% | inhibition in vivo at 40 mg/kg/day (MDA-MB-231 [7]): 96.2% | IC50 [8]: 351 nM | inhibition in vivo at 40 mg/kg/day (MDA-MB-435): 100% | Activity (MDA-MB-231 [9]): 13.48% | IC50 (MV4-11): 138 nM | inhibition in vivo at 40 mg/kg/day (MDA-MB-231 [10]): 100% | IC50 (L02): > 10000 nM | Activity (MDA-MB-231 [11]): Active | remaining at 1 h, 1 µM [12]: > 90% | Activity (Danio rerio): inactive | Activity [13]: Non-Toxic | Activity (MDA-MB-231 [14]): 8.02%
